Assay results: ChEMBL document CHEMBL4017460, “A Tobramycin Vector Enhances Synergy and Efficacy of Efflux Pump Inhibitors against Multidrug-Resistant Gram-Negative Bacteria” (J Med Chem, 2017)
Values after ≈ are worked out from the molar mass of the structure shown. Active and inactive are the calls of the source. The calls are words filed in the database; no cut-off is given here.

Key:
[1] = test system: Klebsiella pneumoniae; experiment: Inhibition of RND efflux pump in Klebsiella pneumoniae isolate 116381 assessed as potentiation of minocycline-induced antibacterial activity by measuring fold reduction in minocycline MIC at 8 ug/ml after 18 to 24 hrs by microbroth dilution assay
Procedure, shortened: (§1)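 Absolute minocycline MIC taken from checkerboard broth dilution with a fixed 8 μg/mL adjuvant. Inoculum was a 0.5 McFarland saline suspension diluted 1:50 in MHB, incubated 37 °C for 18 h. MIC is the lowest concentration with no growth.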

[2] = test system: Pseudomonas aeruginosa; experiment: Inhibition of RND efflux pump in Pseudomonas aeruginosa isolate P262-101856 assessed as potentiation of minocycline-induced antibacterial activity at 8 ug/ml after 18 to 24 hrs by checker board assay
Procedure, shortened: (§2)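 Checkerboard in MHB: antibiotic 2-fold diluted along one axis, test agent 2-fold diluted along the other. Overnight culture standardized to 0.5 McFarland in saline, diluted 1:50 in MHB, added to wells, incubated 37 °C for 18 h. MIC is the lowest concentration with no growth. FIC = MIC in combination / MIC alone; FIC index = sum of both FICs.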

[3] = test system: Pseudomonas aeruginosa; experiment: Inhibition of RND efflux pump in Pseudomonas aeruginosa isolate 100036 assessed as potentiation of minocycline-induced antibacterial activity by measuring fold reduction in minocycline MIC at 8 ug/ml after 18 to 24 hrs by microbroth dilution assay
Procedure, shortened: (§3)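 Checkerboard broth microdilution: antibiotic 2-fold diluted along one axis, adjuvant 2-fold diluted along the other. Overnight culture standardized to 0.5 McFarland in saline, diluted 1:50 in MHB, added to wells, 37 °C for 18 h. MIC is the lowest concentration with no growth. FIC = MIC in combination / MIC alone; FICI = sum of the two FICs; FICI ≤0.5 is synergy.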

[4] = test system: Pseudomonas aeruginosa; experiment: Potentiation of minocycline-induced antibacterial activity against mexAB-oprM/mexCD-oprJ/mexEF-oprN/mexXY/mexJK/opmH deficient Pseudomonas aeruginosa PAO750 after 18 to 24 hrs by microbroth dilution assay; assay type: functional
[5] = test system: Pseudomonas aeruginosa; experiment: Antibacterial activity against Pseudomonas aeruginosa isolate P264-104354 after 18 to 24 hrs by microbroth dilution assay; assay type: functional; procedure, shortened: as §2
[6] = test system: Pseudomonas aeruginosa; experiment: Inhibition of RND efflux pump in colistin-resistant Pseudomonas aeruginosa isolate 101243 assessed as potentiation of minocycline-induced antibacterial activity by measuring fold reduction in minocycline MIC at 8 ug/ml after 18 to 24 hrs by microbroth dilution assay; procedure, shortened: as §3
[7] = test system: Pseudomonas aeruginosa; experiment: Inhibition of RND efflux pump in Pseudomonas aeruginosa isolate P259-96918 assessed as potentiation of minocycline-induced antibacterial activity by measuring fold reduction in minocycline MIC at 8 ug/ml after 18 to 24 hrs by microbroth dilution assay; procedure, shortened: as §3
[8] = test system: Pseudomonas aeruginosa; experiment: Antibacterial activity against Pseudomonas aeruginosa PAO1 after 18 to 24 hrs by microbroth dilution assay; assay type: functional; procedure, shortened: as §2
[9] = test system: Pseudomonas aeruginosa PAO1; experiment: Inhibition of RND efflux pump in Pseudomonas aeruginosa PAO1 assessed as potentiation of doxycycline-induced antibacterial activity by measuring fold reduction in doxycycline MIC at 8 ug/ml after 18 to 24 hrs by microbroth dilution assay relative to doxycycline alone; procedure, shortened: as §3
[10] = test system: Klebsiella pneumoniae; experiment: Inhibition of RND efflux pump in Klebsiella pneumoniae isolate 116381 assessed as potentiation of minocycline-induced antibacterial activity by measuring minocycline MIC at 8 ug/ml after 18 to 24 hrs by microbroth dilution assay (reference value: 128 ug/ml); procedure, shortened: as §1
[11] = test system: Pseudomonas aeruginosa; experiment: Inhibition of RND efflux pump in colistin-resistant Pseudomonas aeruginosa isolate 101243 assessed as potentiation of minocycline-induced antibacterial activity by measuring minocycline MIC at 8 ug/ml after 18 to 24 hrs by microbroth dilution assay (reference value: 32 ug/ml); procedure, shortened: as §3
[12] = test system: Pseudomonas aeruginosa; experiment: Inhibition of RND efflux pump in Pseudomonas aeruginosa isolate 100036 assessed as potentiation of minocycline-induced antibacterial activity by measuring minocycline MIC at 8 ug/ml after 18 to 24 hrs by microbroth dilution assay (reference value: 64 ug/ml); procedure, shortened: as §3
[13] = test system: Pseudomonas aeruginosa PAO1; experiment: Inhibition of RND efflux pump in Pseudomonas aeruginosa PAO1 assessed as increase in tetracycline uptake measured at 1 min interval for 30 mins by fluorescence assay
Procedure, shortened: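 Tetracycline uptake assay in P. aeruginosa PAO1: enhancement of tetracycline fluorescence as it enters cells, monitored with compound present at several concentrations.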

[14] = test system: Pseudomonas aeruginosa; experiment: Inhibition of RND efflux pump in Pseudomonas aeruginosa isolate P262-101856 assessed as potentiation of minocycline-induced antibacterial activity by measuring minocycline MIC at 8 ug/ml after 18 to 24 hrs by microbroth dilution assay (reference value: 128 to 256 ug/ml); procedure, shortened: as §1
[15] = test system: Enterobacter cloacae; experiment: Antibacterial activity against Enterobacter cloacae isolate 117029 after 18 to 24 hrs by microbroth dilution assay; assay type: functional; procedure, shortened: as §2
[16] = test system: Pseudomonas aeruginosa; experiment: Antibacterial activity against Pseudomonas aeruginosa isolate P259-96918 after 18 to 24 hrs by microbroth dilution assay; assay type: functional; procedure, shortened: as §2
[17] = test system: Pseudomonas aeruginosa PAO1; experiment: Inhibition of RND efflux pump in Pseudomonas aeruginosa PAO1 assessed as potentiation of vancomycin-induced antibacterial activity […] by microbroth dilution assay
[18] = test system: Pseudomonas aeruginosa PAO1; experiment: Inhibition of RND efflux pump in Pseudomonas aeruginosa PAO1 assessed as potentiation of minocycline-induced antibacterial activity at 8 ug/ml after 18 to 24 hrs by checker board assay; procedure, shortened: as §2
[19] = test system: Pseudomonas aeruginosa; experiment: Inhibition of RND efflux pump in Pseudomonas aeruginosa isolate 101885 assessed as potentiation of minocycline-induced antibacterial activity at 8 ug/ml after 18 to 24 hrs by checker board assay; procedure, shortened: as §2
[20] = test system: Pseudomonas aeruginosa PAO1; experiment: Inhibition of RND efflux pump in Pseudomonas aeruginosa PAO1 assessed as potentiation of minocycline-induced antibacterial activity by measuring minocycline MIC at 8 ug/ml after 18 to 24 hrs by microbroth dilution assay (reference value: 8 ug/ml); procedure, shortened: as §1
[21] = test system: Pseudomonas aeruginosa; experiment: Inhibition of RND efflux pump in Pseudomonas aeruginosa isolate 100036 assessed as potentiation of minocycline-induced antibacterial activity at 8 ug/ml after 18 to 24 hrs by checker board assay; procedure, shortened: as §2
[22] = test system: Pseudomonas aeruginosa PAO1; experiment: Inhibition of RND efflux pump in Pseudomonas aeruginosa PAO1 assessed as potentiation of gentamicin-induced antibacterial activity after 18 to 24 hrs by checker board assay; procedure, shortened: as §2
[23] = test system: Pseudomonas aeruginosa; experiment: Antibacterial activity against colistin-resistant Pseudomonas aeruginosa isolate 101243 after 18 to 24 hrs by microbroth dilution assay; assay type: functional; procedure, shortened: as §3
[24] = test system: Pseudomonas aeruginosa; experiment: Inhibition of RND efflux pump in Pseudomonas aeruginosa isolate P262-101856 assessed as potentiation of minocycline-induced antibacterial activity by measuring fold reduction in minocycline MIC at 8 ug/ml after 18 to 24 hrs by microbroth dilution assay; procedure, shortened: as §3
[25] = test system: Klebsiella pneumoniae; experiment: Inhibition of RND efflux pump in Klebsiella pneumoniae isolate 116381 assessed as potentiation of minocycline-induced antibacterial activity at 8 ug/ml after 18 to 24 hrs by microbroth dilution assay; procedure, shortened: as §2
[26] = test system: Pseudomonas aeruginosa; experiment: Inhibition of RND efflux pump in Pseudomonas aeruginosa isolate P260-97103 assessed as potentiation of minocycline-induced antibacterial activity by measuring minocycline MIC at 0.25 times antibacterial MIC after 18 to 24 hrs by microbroth dilution assay (reference value: 8 to 16 ug/ml); procedure, shortened: as §3

SMILES	fold change (FC) [1]	fractional inhibitory concentration index (FICI) [2]	fold change (FC) [3]	Activity [4]	MIC [5] [µg/mL]	fold change (FC) [6]	fold change (FC) [7]	MIC [8] [µg/mL]	fold change (FC) [9]	MIC [10] [µg/mL]	MIC [11] [µg/mL]	MIC [12] [µg/mL]	inhibition [13]	MIC [14] [µg/mL]	MIC [15] [µg/mL]	MIC [16] [µg/mL]	fractional inhibitory concentration index (FICI) [17]	fractional inhibitory concentration index (FICI) [18]	fractional inhibitory concentration index (FICI) [19]	MIC [20] [µg/mL]	also measured
Cl.Cl.Cl.Cl.Cl.Cl.Cl.NC[C@H]1O[C@H](O[C@H]2[C@H](OCCCCCCCCCCCCN3CCN(Cc4cccc5ccccc45)CC3)[C@@H](O[C@H]3O[C@H](CO)[C@@H](O)[C@H](N)[C@H]3O)[C@H](N)C[C@@H]2N)[C@H](N)C[C@@H]1O	4 to 256	0.09	8 to 256	inactive	128	8 to 256	8 to 256	64	8 to 64	16	1	0.5	Dose-dependent effect	4	> 32	> 1020	< 0.15	0.19	0.05	0.5	fractional inhibitory concentration index (FICI) [21]: 0.02; fractional inhibitory concentration index (FICI) [22]: > 1.5; MIC [23]: 64 µg/mL; fold change (FC) [24]: 8 to 256; fractional inhibitory concentration index (FICI) [25]: 0.13 to 0.38; MIC [26]: 0.5 µg/mL
NC[C@H]1C[C@H](C(=O)N[C@H](CCc2ccccc2)C(=O)Nc2ccc3ccccc3c2)N(CCCCCCCCCCCCO[C@@H]2[C@@H](O[C@H]3O[C@H](CO)[C@@H](O)[C@H](N)[C@H]3O)[C@H](N)C[C@H](N)[C@H]2O[C@H]2O[C@H](CN)[C@@H](O)C[C@H]2N)C1	4 to 256	0.08	8 to 256	inactive	8 (≈ 7.52 µM)	8 to 256	8 to 256	32 (≈ 30.1 µM)	8 to 64	4	0.5	< 0.25	Dose-dependent effect	< 1	32 (≈ 30.1 µM)	64 (≈ 60.1 µM)	< 0.15	0.09	0.13	0.12	fractional inhibitory concentration index (FICI) [21]: 0.06; fractional inhibitory concentration index (FICI) [22]: > 1.5; MIC [23]: 16 µg/mL (≈ 15 µM); fold change (FC) [24]: 8 to 256; fractional inhibitory concentration index (FICI) [25]: 0.03 to 0.16; MIC [26]: 0.5 µg/mL
Cl.Cl.Cl.Cl.Cl.Cl.NC[C@H]1O[C@H](O[C@H]2[C@H](OCCCCCCCCCCCCN3CC[C@@H](c4ccc(F)cc4)[C@H](COc4ccc5c(c4)OCO5)C3)[C@@H](O[C@H]3O[C@H](CO)[C@@H](O)[C@H](N)[C@H]3O)[C@H](N)C[C@@H]2N)[C@H](N)C[C@@H]1O	4 to 256	0.13	8 to 256	inactive	64	8 to 256	8 to 256	32	8 to 64	32	1	< 0.25	Dose-dependent effect	1	> 32	> 512	< 0.15	0.19	0.13	0.25	fractional inhibitory concentration index (FICI) [21]: 0.05; fractional inhibitory concentration index (FICI) [22]: > 1.5; MIC [23]: 32 µg/mL; fold change (FC) [24]: 8 to 256; fractional inhibitory concentration index (FICI) [25]: 0.25 to 0.38; MIC [26]: < 1 µg/mL
